{"source": "ChEMBL document CHEMBL2401640", "about": "“In search of flavivirus inhibitors: evaluation of different tritylated nucleoside analogues” (Eur J Med Chem, 2013)", "key": {"[1]": {"assay": "Cytotoxicity against mosquito C6/36 cells after 1 week", "format": "cell-based", "conditions": "aedes albopictus"}, "[2]": {"assay": "Selectivity index, ratio of CC50 for mosquito C6/36 cells to EC50 for DENV serotype 2 NGC"}, "[3]": {"assay": "Cytotoxicity against african green monkey Vero cells after 1 week", "format": "cell-based", "conditions": "chlorocebus sabaeus", "how_it_was_run": "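Vero-B cells in MEM with 2% FCS, seeded at 7 x 10³ (DENV assay) or 2 x 10⁴ (YFV assay) cells/well and left to adhere overnight. Serial compound dilutions were added without virus and incubated one week. Cells were ethanol-fixed and stained with 1% methylene blue. CC50, the concentration inhibiting cell growth by 50%, was determined visually.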"}, "dengue virus type 2": {"system": "dengue virus type 2", "assay": "Antiviral activity against DENV serotype 2 NGC infected in mosquito C6/36 cells assessed as inhibition of virus-induced cytopathic effect after 1 week", "format": "functional, organism-based", "conditions": "C6/36, 168 h"}, "Yellow fever virus": {"system": "Yellow fever virus", "assay": "Antiviral activity against YFV 17D infected in african green monkey Vero cells assessed as inhibition of virus-induced cytopathic effect after 1 week", "format": "functional, cell-based", "conditions": "168 h", "how_it_was_run": "(§1)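 Vero-B cells (ATCC CCL-81), grown in MEM with 10% FCS, seeded at 2 x 10⁴ cells/well in 2% FCS medium and left to adhere overnight. Infected with 100 CCID₅₀ of YFV-17D vaccine strain (one passage in Vero-B), then serial compound dilutions added. After one week, fixed with ethanol and stained with methylene blue. EC₅₀ for CPE inhibition and CC₅₀ from uninfected parallel cultures, both read visually.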"}, "[4]": {"assay": "Selectivity index, ratio of CC50 for african green monkey Vero cells to EC50 for YFV 17D", "how_it_was_run": "as §1"}}}
{"smiles": "O=c1ccn([C@@H]2O[C@H](COC(c3ccccc3)(c3ccccc3)c3ccccc3)[C@@H](OC(c3ccccc3)(c3ccccc3)c3ccccc3)[C@H]2O)c(=O)[nH]1", "values": [{"measurement": "CC50 at 168 h", "setting": "[1]", "value": "> 10", "unit": "µM"}, {"measurement": "Ratio CC50/EC50", "setting": "[2]", "value": ">5"}, {"measurement": "CC50 at 168 h", "setting": "[3]", "value": "> 85", "unit": "µM"}, {"measurement": "EC50", "setting": "dengue virus type 2", "value": 1.75, "unit": "µM"}, {"measurement": "EC50", "setting": "Yellow fever virus", "value": 1000, "unit": "nM"}, {"measurement": "Ratio CC50/EC50", "setting": "[4]", "value": ">85"}]}
{"smiles": "O=c1ccn([C@@H]2O[C@H](CO)[C@@H](OC(c3ccccc3)(c3ccccc3)c3ccccc3)[C@H]2O)c(=O)[nH]1", "values": [{"measurement": "CC50 at 168 h", "setting": "[1]", "value": 18, "unit": "µM"}, {"measurement": "CC50 at 168 h", "setting": "[3]", "value": 18, "unit": "µM"}, {"measurement": "EC50", "setting": "Yellow fever virus", "value": 10000, "unit": "nM"}, {"measurement": "Ratio CC50/EC50", "setting": "[4]", "value": 1.8}]}
{"smiles": "O=c1ccn([C@@H]2O[C@H](COC(c3ccccc3)(c3ccccc3)c3ccccc3)[C@@H](O)[C@H]2OC(c2ccccc2)(c2ccccc2)c2ccccc2)c(=O)[nH]1", "values": [{"measurement": "CC50 at 168 h", "setting": "[1]", "value": "> 100", "unit": "µM"}, {"measurement": "Ratio CC50/EC50", "setting": "[2]", "value": ">3"}, {"measurement": "CC50 at 168 h", "setting": "[3]", "value": "> 100", "unit": "µM"}, {"measurement": "EC50", "setting": "dengue virus type 2", "value": 30, "unit": "µM"}, {"measurement": "EC50", "setting": "Yellow fever virus", "value": 1200, "unit": "nM"}, {"measurement": "Ratio CC50/EC50", "setting": "[4]", "value": ">80"}]}
{"smiles": "Cc1cn([C@H]2C[C@H](O)[C@@H](COC(c3ccccc3)(c3ccccc3)c3ccccc3)O2)c(=O)[nH]c1=O", "values": [{"measurement": "CC50 at 168 h", "setting": "[1]", "value": 4, "unit": "µM"}, {"measurement": "CC50 at 168 h", "setting": "[3]", "value": 8, "unit": "µM"}]}
{"smiles": "Cc1cn([C@H]2C[C@H](OC(c3ccccc3)(c3ccccc3)c3ccccc3)[C@@H](COC(c3ccccc3)(c3ccccc3)c3ccccc3)O2)c(=O)[nH]c1=O", "values": [{"measurement": "CC50 at 168 h", "setting": "[1]", "value": 35, "unit": "µM"}, {"measurement": "CC50 at 168 h", "setting": "[3]", "value": 70, "unit": "µM"}, {"measurement": "EC50", "setting": "Yellow fever virus", "value": 10000, "unit": "nM"}, {"measurement": "Ratio CC50/EC50", "setting": "[4]", "value": 7}]}
{"smiles": "O=c1ccn([C@H]2C[C@H](OC(c3ccccc3)(c3ccccc3)c3ccccc3)[C@@H](CO)O2)c(=O)[nH]1", "values": [{"measurement": "CC50 at 168 h", "setting": "[1]", "value": 5, "unit": "µM"}, {"measurement": "CC50 at 168 h", "setting": "[3]", "value": 4, "unit": "µM"}, {"measurement": "EC50", "setting": "Yellow fever virus", "value": 1500, "unit": "nM"}, {"measurement": "Ratio CC50/EC50", "setting": "[4]", "value": 2.7}]}
{"smiles": "O=c1[nH]cnc2c1ncn2[C@@H]1O[C@H](COC(c2ccccc2)(c2ccccc2)c2ccccc2)[C@@H](OC(c2ccccc2)(c2ccccc2)c2ccccc2)[C@H]1O", "values": [{"measurement": "CC50 at 168 h", "setting": "[1]", "value": 10, "unit": "µM"}, {"measurement": "Ratio CC50/EC50", "setting": "[2]", "value": 6.6}, {"measurement": "CC50 at 168 h", "setting": "[3]", "value": 10, "unit": "µM"}, {"measurement": "EC50", "setting": "dengue virus type 2", "value": 1.5, "unit": "µM"}, {"measurement": "EC50", "setting": "Yellow fever virus", "value": "< 400", "unit": "nM"}, {"measurement": "Ratio CC50/EC50", "setting": "[4]", "value": ">40"}]}
{"smiles": "O=c1ccn([C@@H]2O[C@H](COC(c3ccccc3)(c3ccccc3)c3ccccc3)[C@@H](O)[C@H]2O)c(=O)[nH]1", "values": [{"measurement": "CC50 at 168 h", "setting": "[1]", "value": 10, "unit": "µM"}, {"measurement": "Ratio CC50/EC50", "setting": "[2]", "value": 1.67}, {"measurement": "CC50 at 168 h", "setting": "[3]", "value": 18, "unit": "µM"}, {"measurement": "EC50", "setting": "dengue virus type 2", "value": 6, "unit": "µM"}, {"measurement": "EC50", "setting": "Yellow fever virus", "value": 4000, "unit": "nM"}, {"measurement": "Ratio CC50/EC50", "setting": "[4]", "value": 4.5}]}
{"smiles": "O=c1[nH]c(=O)n([C@@H]2O[C@H](COC(c3ccccc3)(c3ccccc3)c3ccccc3)[C@@H](OC(c3ccccc3)(c3ccccc3)c3ccccc3)[C@H]2O)cc1Cl", "values": [{"measurement": "CC50 at 168 h", "setting": "[1]", "value": 1, "unit": "µM"}, {"measurement": "CC50 at 168 h", "setting": "[3]", "value": 2, "unit": "µM"}, {"measurement": "EC50", "setting": "Yellow fever virus", "value": 700, "unit": "nM"}, {"measurement": "Ratio CC50/EC50", "setting": "[4]", "value": 2.9}]}
{"smiles": "O=c1[nH]c(=O)n([C@@H]2O[C@H](COC(c3ccccc3)(c3ccccc3)c3ccccc3)[C@@H](O)[C@H]2OC(c2ccccc2)(c2ccccc2)c2ccccc2)cc1Cl", "values": [{"measurement": "CC50 at 168 h", "setting": "[1]", "value": 30, "unit": "µM"}, {"measurement": "Ratio CC50/EC50", "setting": "[2]", "value": 1.75}, {"measurement": "CC50 at 168 h", "setting": "[3]", "value": "> 70", "unit": "µM"}, {"measurement": "EC50", "setting": "dengue virus type 2", "value": 17, "unit": "µM"}, {"measurement": "EC50", "setting": "Yellow fever virus", "value": 750, "unit": "nM"}, {"measurement": "Ratio CC50/EC50", "setting": "[4]", "value": ">90"}]}
{"smiles": "O=c1ccn([C@@H]2O[C@H](CO)[C@@H](O)[C@H]2OC(c2ccccc2)(c2ccccc2)c2ccccc2)c(=O)[nH]1", "values": [{"measurement": "CC50 at 168 h", "setting": "[1]", "value": 40, "unit": "µM"}, {"measurement": "CC50 at 168 h", "setting": "[3]", "value": 35, "unit": "µM"}, {"measurement": "EC50", "setting": "Yellow fever virus", "value": 25000, "unit": "nM"}, {"measurement": "Ratio CC50/EC50", "setting": "[4]", "value": 1.4}]}
{"smiles": "O=c1[nH]c(=O)n([C@@H]2O[C@H](COC(c3ccccc3)(c3ccccc3)c3ccccc3)[C@@H](O)[C@H]2O)cc1Cl", "values": [{"measurement": "CC50 at 168 h", "setting": "[1]", "value": 5, "unit": "µM"}, {"measurement": "CC50 at 168 h", "setting": "[3]", "value": 5, "unit": "µM"}, {"measurement": "EC50", "setting": "Yellow fever virus", "value": 2000, "unit": "nM"}, {"measurement": "Ratio CC50/EC50", "setting": "[4]", "value": 2.5}]}
{"smiles": "O=c1[nH]cnc2c1ncn2[C@@H]1O[C@H](COC(c2ccccc2)(c2ccccc2)c2ccccc2)[C@@H](O)[C@H]1OC(c1ccccc1)(c1ccccc1)c1ccccc1", "values": [{"measurement": "CC50 at 168 h", "setting": "[1]", "value": 6, "unit": "µM"}, {"measurement": "CC50 at 168 h", "setting": "[3]", "value": 10, "unit": "µM"}]}
{"smiles": "Oc1ncnc2c1ncn2[C@@H]1O[C@H](COC(c2ccccc2)(c2ccccc2)c2ccccc2)[C@@H](O)[C@H]1O", "values": [{"measurement": "CC50 at 168 h", "setting": "[1]", "value": 30, "unit": "µM"}, {"measurement": "CC50 at 168 h", "setting": "[3]", "value": 30, "unit": "µM"}]}
{"smiles": "O=c1ccn([C@H]2C[C@H](O)[C@@H](COC(c3ccccc3)(c3ccccc3)c3ccccc3)O2)c(=O)[nH]1", "values": [{"measurement": "CC50 at 168 h", "setting": "[1]", "value": 8, "unit": "µM"}, {"measurement": "CC50 at 168 h", "setting": "[3]", "value": 5, "unit": "µM"}, {"measurement": "EC50", "setting": "Yellow fever virus", "value": 3000, "unit": "nM"}, {"measurement": "Ratio CC50/EC50", "setting": "[4]", "value": 1.7}]}
{"smiles": "O=c1ccn([C@H]2C[C@H](OC(c3ccccc3)(c3ccccc3)c3ccccc3)[C@@H](COC(c3ccccc3)(c3ccccc3)c3ccccc3)O2)c(=O)[nH]1", "values": [{"measurement": "CC50 at 168 h", "setting": "[1]", "value": "> 65", "unit": "µM"}, {"measurement": "Ratio CC50/EC50", "setting": "[2]", "value": ">17"}, {"measurement": "CC50 at 168 h", "setting": "[3]", "value": "> 65", "unit": "µM"}, {"measurement": "EC50", "setting": "dengue virus type 2", "value": 3.7, "unit": "µM"}, {"measurement": "EC50", "setting": "Yellow fever virus", "value": 900, "unit": "nM"}, {"measurement": "Ratio CC50/EC50", "setting": "[4]", "value": ">70"}]}
{"smiles": "Cc1cn([C@H]2C[C@H](OC(c3ccccc3)(c3ccccc3)c3ccccc3)[C@@H](CO)O2)c(=O)[nH]c1=O", "values": [{"measurement": "CC50 at 168 h", "setting": "[1]", "value": 10, "unit": "µM"}, {"measurement": "CC50 at 168 h", "setting": "[3]", "value": 18, "unit": "µM"}, {"measurement": "EC50", "setting": "Yellow fever virus", "value": 10000, "unit": "nM"}, {"measurement": "Ratio CC50/EC50", "setting": "[4]", "value": 1.8}]}
{"smiles": "O=c1[nH]c(=O)n([C@@H]2O[C@H](CO)[C@@H](O)[C@H]2OC(c2ccccc2)(c2ccccc2)c2ccccc2)cc1Cl", "values": [{"measurement": "CC50 at 168 h", "setting": "[1]", "value": 30, "unit": "µM"}, {"measurement": "CC50 at 168 h", "setting": "[3]", "value": 30, "unit": "µM"}, {"measurement": "EC50", "setting": "Yellow fever virus", "value": 15000, "unit": "nM"}, {"measurement": "Ratio CC50/EC50", "setting": "[4]", "value": 2}]}
